Reference: ChEMBL document CHEMBL3244138, “New antiarrhythmic agents. 3. Primary beta-amino anilides” (J Med Chem, 1979)
Active and inactive are the calls of the source. The rule behind the calls is not given here.

How the values were obtained:
Mus musculus [1] = assay: Toxicity in mouse assessed as mortality at 100 mg/kg, sc measured up to 20 mins; format: organism-based; design: dose 100 mg/kg, route subcutaneous; settings: in vivo
How it was run: (§1)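 Preliminary screen: drug dissolved in 0.9% saline and given subcutaneously at 100 mg/kg to groups of 10 mice. Animals were watched for 20 min for ataxia, convulsions, loss of righting reflex or death. Each sign was recorded as the number of animals affected out of 10 tested.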

Canis familiaris [2] = assay: Toxicity in iv dosed left anterior descending coronary artery ligated myocardial infarction model of dog assessed as dose required to cause toxic effect; format: organism-based, Canis lupus familiaris; settings: in vivo
[3] = Oral bioavailability in dog; format: ADME, organism-based, Canis lupus familiaris; settings: in vivo
Canis familiaris [4] = assay: Antiarrhythmic activity in left anterior descending coronary artery ligated myocardial infarction model of dog assessed as clearing value of ventricular ectopic beats at 0.5 mg/kg/min, iv; format: functional, Canis lupus familiaris, Heart
How it was run: (§2)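 Dogs with myocardial infarction from two-step ligation of the left anterior descending coronary artery were studied the day after ligation and given a drug infusion. Control percent ventricular ectopic beats, ventricular rate (beats/min) and mean arterial pressure (mmHg) were taken before infusion. Clearing values and dose were taken at the time of lowest ectopic-beat incidence; results are means and SD of 3–14 experiments.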

Canis familiaris [5] = assay: Antiarrhythmic activity in left anterior descending coronary artery ligated myocardial infarction model of dog assessed as mean arterial blood pressure at 0.5 mg/kg/min, iv; format: functional, Canis lupus familiaris; how it was run: as §2
Mus musculus [6] = assay: Ratio of lidocaine ED50 to compound ED50 for antiarrhythmic activity sc dosed mouse assessed as protection against chloroform-induced fibrillation; format: functional, Heart
Mus musculus [7] = assay: Toxicity in mouse assessed as ataxia at 100 mg/kg, sc measured up to 20 mins; format: organism-based; design: dose 100 mg/kg, route subcutaneous; settings: in vivo; how it was run: as §1
Mus musculus [8] = assay: Antiarrhythmic activity in sc dosed mouse assessed as protection against chloroform-induced fibrillation; format: functional; settings: Heart
How it was run: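 Mice (10 per dose) got at least three sc doses in 0.9% saline, chosen for low to high protection. After 20 min, chloroform vapour was given until respiration stopped, then fibrillation versus coordinated ventricular contraction was scored visually.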

Canis familiaris [9] = assay: Antiarrhythmic activity in iv dosed left anterior descending coronary artery ligated myocardial infarction model of dog assessed as dose required for reduction of ectopic beats to <= 5%; format: functional, Canis lupus familiaris, Heart; how it was run: as §2
Mus musculus [10] = assay: Toxicity in mouse assessed as loss of righting reflex at 100 mg/kg, sc measured up to 20 mins; format: organism-based; design: dose 100 mg/kg, route subcutaneous; settings: in vivo; how it was run: as §1
Canis familiaris [11] = assay: Antiarrhythmic activity in left anterior descending coronary artery ligated myocardial infarction model of dog assessed as clearing value of ventricular rate at 0.5 mg/kg/min, iv; format: functional, Canis lupus familiaris, Heart; how it was run: as §2
Mus musculus [12] = assay: Toxicity in mouse assessed as convulsion at 100 mg/kg, sc measured up to 20 mins; format: organism-based; design: dose 100 mg/kg, route subcutaneous; settings: in vivo; how it was run: as §1
Mus musculus [13] = assay: Antiarrhythmic activity in mouse assessed as protection against chloroform-induced fibrillation at 100 mg/kg, sc; format: functional, organism-based; design: dose 100 mg/kg; settings: Heart
How it was run: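 Preliminary screen: single 100 mg/kg sc dose in 0.9% saline to 10 mice. After 20 min, each mouse was held in chloroform-saturated air until respiration ceased, and the thorax was opened at once. A mouse counted as protected if ventricular contractions were coordinated rather than fibrillating. Read-out is the number protected of 10.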

Canis familiaris [14] = assay: Toxicity in left anterior descending coronary artery ligated myocardial infarction model of dog at […], iv; format: organism-based, Canis lupus familiaris; settings: in vivo
Canis familiaris [15] = assay: Cardiovascular toxicity in iv dosed left anterior descending coronary artery ligated myocardial infarction model of dog; format: organism-based, Canis lupus familiaris; settings: in vivo
Canis familiaris [16] = assay: Toxicity in iv dosed left anterior descending coronary artery ligated myocardial infarction model of dog at 0.20 mmol/kg, iv; format: organism-based, Canis lupus familiaris; settings: in vivo
Canis familiaris [17] = assay: Toxicity in iv dosed left anterior descending coronary artery ligated myocardial infarction model of dog at 0.25 mmol/kg, iv; format: organism-based, Canis lupus familiaris; settings: in vivo
Canis familiaris [18] = assay: Toxicity in iv dosed left anterior descending coronary artery ligated myocardial infarction model of dog assessed as dose required to cause convulsion; format: organism-based, Canis lupus familiaris; settings: in vivo
Mus musculus [19] = assay: Toxicity in mouse assessed as ataxia at 200 mg/kg, sc measured up to 20 mins; format: organism-based; design: dose 200 mg/kg, route subcutaneous; settings: in vivo
How it was run: (§3)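 Mice (10 per dose) received drug sc in 0.9% saline and were watched for 20 min for ataxia, convulsions, loss of righting reflex and death, before chloroform exposure. Read-out is the number affected of 10 tested.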

Mus musculus [20] = assay: Toxicity in mouse assessed as loss of righting reflex at 200 mg/kg, sc measured up to 20 mins; format: organism-based; design: dose 200 mg/kg, route subcutaneous; settings: in vivo; how it was run: as §3
Canis familiaris [21] = assay: Toxicity in iv dosed left anterior descending coronary artery ligated myocardial infarction model of dog assessed as dose required to cause death; format: organism-based, Canis lupus familiaris; settings: in vivo
How it was run: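 Baseline ectopic beats, ventricular rate and mean arterial pressure were recorded before drug infusion. Infusion was stopped at a toxic level, and the cumulative dose in mmol/kg causing death was recorded.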

| Compound | Activity (Mus musculus [1]) | Activity (Canis familiaris [4]) [%] | Activity (Canis familiaris [5]) [mmHg] | Ratio ED50 (Mus musculus [6]) | Activity (Mus musculus [7]) | ED50 (Mus musculus [8]) [µmol/kg] | Activity (Canis familiaris [9]) [mmol/kg] | Activity (Mus musculus [10]) | Activity (Canis familiaris [11]) [bpm] | Activity (Mus musculus [12]) | other results |
| --- | --- | --- | --- | --- | --- | --- | --- | --- | --- | --- | --- |
| Cc1cccc(C)c1NC(=O)CC(C)N.Cl (centres undefined) | Non-toxic | 0 | 97 | 0.6 | Non-toxic | 460 | 0.1 | Non-toxic | 148 | Non-toxic | Activity (Canis familiaris [2]): 0.33 mmol/kg; bioavailability [3]: > 90% |
| CCc1cccc(C)c1NC(=O)CC(C)N.Cl (centres undefined) | Non-toxic | – | – | 0.5 | Non-toxic | 540 | – | Non-toxic | – | Non-toxic | – |
| CCN(CC)CC(=O)Nc1c(C)cccc1C [LIDOCAINE] | Non-toxic | 4 | 101 | 1 | Toxic | 260 | 0.21 | Toxic | 133 | Toxic | Activity (Canis familiaris [2]): 0.27 mmol/kg; Activity (Mus musculus [13]): Active |
| Cc1cccc(C)c1NC(=O)CCN.Cl | Non-toxic | 5 | 85 | 0.5 | Non-toxic | 560 | 0.23 | Non-toxic | 120 | Non-toxic | Activity (Canis familiaris [14]): Non-toxic |
| CCN(CC)CCC(=O)Nc1c(C)cccc1C | Non-toxic | 15 | 115 | 0.9 | Toxic | 280 | 0.01 | Non-toxic | 132 | – | Activity (Canis familiaris [15]): Toxic; Activity (Canis familiaris [16]): Toxic; Activity (Canis familiaris [17]): Toxic; Activity (Canis familiaris [18]): 0.04 mmol/kg |
| Cc1cccc(C)c1N(C)C(=O)CCN.Cl.O | Non-toxic | – | – | – | Non-toxic | – | – | Non-toxic | – | Non-toxic | Activity (Mus musculus [19]): Toxic; Activity (Mus musculus [20]): Non-toxic; Activity (Mus musculus [13]): inactive |
| Cc1cccc(C)c1NC(=O)C(C)N (centres undefined) [TOCAINIDE] | Non-toxic | 2 | 108 | 0.2 | – | 1300 | 0.32 | Non-toxic | 148 | Non-toxic | Activity (Canis familiaris [2]): 0.3 mmol/kg |
| CCc1cccc(C)c1NC(=O)CCN.Cl | Non-toxic | – | – | 0.1 | Non-toxic | 1990 | – | Non-toxic | – | Non-toxic | – |
| Cc1cccc(C)c1N(C)C(=O)CC(C)N.O.O=C(O)C(O)C(O)C(=O)O (centres undefined) | Non-toxic | – | – | – | Toxic | – | – | Non-toxic | – | – | – |
| CCN(C(=O)CC(C)N)c1c(C)cccc1C.O.O=C(O)C(O)C(O)C(=O)O (centres undefined) | – | – | – | – | Toxic | – | – | – | – | Toxic | – |
| CCC(N)CC(=O)Nc1c(C)cccc1C.Cl (centres undefined) | Non-toxic | – | – | 0.7 | Non-toxic | 380 | – | Non-toxic | – | Non-toxic | – |
| Cc1cccc(C)c1NC(=O)CC(C)(C)N.Cl | Non-toxic | 39 | 95 | 1 | Non-toxic | 250 | 0.04 | Non-toxic | 138 | Non-toxic | Activity (Canis familiaris [21]): 0.17 mmol/kg |
